Results from ChEMBL document CHEMBL1148654, “DNA binding affinity of bisguanidine and bis(2-aminoimidazoline) derivatives with in vivo antitrypanosomal activity” (J Med Chem, 2006).
The source made the active and inactive calls. No cut-off for these calls is given here.

Key:
Nucleic Acid = assay: Binding affinity to Trypanosoma brucei rhodesiense DNA; assay type: nucleic-acid assay
[1] = test system: Trypanosoma brucei brucei; assay: Antitrypanosomal activity against trypomastigotes of AT1 knockout Trypanosoma brucei brucei 427; assay type: functional, organism-based
[2] = test system: Trypanosoma brucei brucei; assay: Antitrypanosomal activity against trypomastigotes of AT1 wild type Trypanosoma brucei brucei 427; assay type: functional, organism-based
[3] = test system: Trypanosoma brucei brucei; assay: Activity against Trypanosoma brucei brucei STIB795 in infected NMRI mouse at 20 mg/kg, ip; assay type: functional, organism-based; set-up: dose 20 mg/kg
Method in brief: (§1)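 Mice infected ip with 1 × 10^5 (STIB 795) or 2 × 10^4 (STIB 900) bloodstream forms, in groups of four. Dosed ip once daily on days 3–6, with an untreated control group. Parasitemia checked every second day to day 14, then twice weekly to day 60. Deaths recorded for mean survival time. Cured means surviving and aparasitemic at 60 days.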

Trypanosoma brucei [4] = assay: Activity against Trypanosoma brucei GVR35 in infected NMRI mouse at 40 mg/kg, ip; assay type: functional, organism-based; set-up: dose 40 mg/kg
[5] = test system: Trypanosoma brucei brucei; assay: Activity against Trypanosoma brucei brucei STIB795 in infected NMRI mouse at 10 mg/kg, ip; assay type: functional, organism-based; set-up: dose 10 mg/kg; method in brief: as §1
Trypanosoma brucei [6] = assay: Activity against Trypanosoma brucei GVR35 in infected NMRI mouse at 20 mg/kg, ip; assay type: functional, organism-based; set-up: dose 20 mg/kg
[7] = test system: Trypanosoma brucei rhodesiense; assay: Activity against Trypanosoma brucei rhodesiense STIB900 in infected NMRI mouse at 20 mg/kg, ip; assay type: functional, organism-based; set-up: dose 20 mg/kg; method in brief: as §1

Row | Compound | Activity (Nucleic Acid) | Activity [3] | other results
1 | O=S(=O)(c1ccc(NC2=NCCN2)cc1)c1ccc(NC2=NCCN2)cc1 | inactive |  | 
2 | N=C(N)Nc1ccc(C(=O)c2ccc(NC(=N)N)cc2)cc1 | Active |  | 
3 | N=C(N)Nc1ccc(Cc2ccc(NC(=N)N)cc2)cc1 | Active |  | 
4 | N=C(N)Nc1ccc(Nc2ccc(NC(=N)N)cc2)cc1 | Active | Active | IC50 [1]: 2.2 nM; IC50 [2]: 3 nM
5 | N=C(N)c1ccc(/N=N/Nc2ccc(C(=N)N)cc2)cc1 |  |  | Activity (Trypanosoma brucei [4]): inactive
6 | N=C(N)Nc1ccc(N2CCN(c3ccc(NC(=N)N)cc3)CC2)cc1 | Active |  | 
7 | N=C(N)c1ccc(OCCCCCOc2ccc(C(=N)N)cc2)cc1 | Active |  | 
8 | c1cc(NC2=NCCN2)ccc1Cc1ccc(NC2=NCCN2)cc1 | Active |  | 
9 | N=C(N)Nc1ccc(S(=O)(=O)c2ccc(NC(=N)N)cc2)cc1 | inactive |  | 
10 | N=C(N)Nc1ccc(CCCCCCCCc2ccc(NC(=N)N)cc2)cc1 |  |  | Activity [5]: inactive
11 | c1cc(N2CCN(c3ccc(NC4=NCCN4)cc3)CC2)ccc1NC1=NCCN1 | Active | Toxic | 
12 | c1cc(Nc2ccc(NC3=NCCN3)cc2)ccc1NC1=NCCN1 | Active | Active | Activity (Trypanosoma brucei [6]): inactive; Activity [7]: Active; IC50 [1]: 162 nM; IC50 [2]: 63.7 nM
13 | CC(C)(C)OC(=O)N1CC[N+](C(=O)OC(C)(C)C)=C1Nc1ccc(Nc2ccc(NC3=[N+](C(=O)OC(C)(C)C)CCN3C(=O)OC(C)(C)C)cc2)cc1 |  | inactive | 
